Laboratory results: ChEMBL document CHEMBL4513216, “Probing the Open Global Health Chemical Diversity Library for Multistage-Active Starting Points for Next-Generation Antimalarials” (ACS Infect Dis, 2020)

Test: Toxicity liver stage against HepG2, at 10uM
Assay type: cell-based
Design: test concentration 10 uM, cell line HepG2-A16-CD81EGFP
Conditions: human, HepG2-A16-CD81EGFP cells; read-out: INHIBITION
Procedure, shortened: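 Uninfected HepG2-A16-CD81EGFP cells, 3 × 10^3 per well, 1536-well, plated on prespotted compound at 10 μM final, parasite-free screening media added to match infected plates; puromycin 10 μM positive, DMSO 0.5% negative; run in parallel with 48 h PbLuc assay at 37 °C, 5% CO2; viability by CellTiter-Glo luminescence, normalized to controls.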

Compound	cytotoxicity at 10 µM [%]
CS(=O)(=O)N1CCN(C(=O)CN2CCCc3c(F)cc(F)cc32)CC1	-1.52
Cc1nc(C)c(CN2CCOC[C@H](Oc3cnccn3)C2)s1	-5.33
O=C(Cc1ccc(Cl)s1)Nc1ccc2c(c1)C(=O)NC2=O	-7.19
CCCc1cc(C(=O)Nc2nc(SC)ns2)n(C)n1	8.49
Brc1cccc(-c2noc(C3COCCO3)n2)c1 (centres undefined)	8.71
CCOc1ccc(NC(=O)c2cccc(OC)c2OC)cc1	1.64
Cc1csc(-c2ccc(NC(=O)N3CCOCC3)cc2)n1	-9.2
CCN(CC(C)C#N)C(=O)c1cccc(COc2ccc(C)nc2)c1 (centres undefined)	5.8
CC(=O)Nc1cc(-c2cccc(F)c2F)n[nH]1	-0.305
NC(=O)C1Cc2ccccc2CN1CCC(=O)N1CCc2ccccc21 (centres undefined)	-4.23
Cn1cc(N2CCN(c3ccc(C#N)cc3F)CC2=O)cn1	-2.14
NC(=O)NC1(C(=O)N2CCc3c(Cl)cccc3C2)CCCCC1	-3.45
CC(C)(C)NC(=O)c1cnc2n1CCCC2	-3.32
O=C(c1csnn1)N1CCc2ccccc21	5.35
CCC(CC)(CNC(=O)OC(C)(C)C)NC(=O)C1CC1	-0.708
Cc1cnn(CCNC(C)C(=O)Nc2ccc(Cl)cn2)c1 (centres undefined)	0.858
Cc1cnn(CCNCC(=O)Nc2ccc(Cl)cn2)c1	1.93
N#Cc1cccc(OCc2ccoc2C(=O)N2CCCCC2)c1	-6.57
CCN(Cc1ccco1)C(C)c1nc(C)no1 (centres undefined)	-10.1
CSCc1cc(F)ccc1CNC(=O)N1CCCC1	5.58
Cc1noc(C)c1C(=O)NCCN1CCN(c2ccccc2)CC1	-10.8

Compound	cytotoxicity at 10 µM [%]
CCc1nc(CCNC(=O)NC2CCSCC2)cs1	-5.55
CCn1cnnc1C1CCN(C(=O)CC(C)n2cccc2)CC1 (centres undefined)	-1.49
Cc1ccccc1-n1cnnc1SCC(=O)NCC1CCCO1 (centres undefined)	-1.15
CCC(C)NC(=O)c1ccc(CNC(=O)CC(C)(C)C)cc1 (centres undefined)	10
CCCNC(=O)CNc1cc(C(=O)NCC(F)(F)F)cc(F)c1C	10
CCc1nsc(N2CCN(CC(=O)Nc3c(C)n[nH]c3C)CC2)n1	-3.63
CCC1CN(Cc2c(O)ccc3oc4c(c23)CCCC4)CCO1 (centres undefined)	2.03
O=C(CCNc1ncccn1)NCc1cccc(OC(F)F)c1	-1.75
Cc1nn(C)c(N2CCOCC2)c1CNCC1CCS(=O)(=O)C1 (centres undefined)	-2.09
CCCOc1cccc(NC(=O)NC2CCc3nc(C)nn3C2)c1 (centres undefined)	-1.65
N#Cc1cccc(CNC(=O)C2=NN(c3ccccc3)C(=O)CN2)c1	-3.44
Cc1cc(C)n(-c2ccc(N3CCC4(CC3)OCCO4)nc2)n1	-4.84
O=C(CSc1ccc2c(c1)OCCO2)NS(=O)(=O)c1cccs1	-3.13
NC(=O)CN1CCCN(C(=O)c2ccn(-c3ccc(F)cc3)n2)CC1	-5.69
O=C(CSc1ccc2c(c1)OCCO2)NS(=O)(=O)c1cccnc1	-5.72
O=C(CSc1ccc2c(c1)OCCO2)NS(=O)(=O)c1ccccc1	-2.56
COc1cc(NC(=O)c2cscn2)ncn1	3.12
CCN1CCN(CCC(=O)NC2CC(c3cccc(Cl)c3)C2)CC1 (centres undefined)	-7.37
CCc1nc(C2CCCN(c3ncccn3)C2)no1 (centres undefined)	-0.996
COCCN1CCN(CC(=O)N(C)Cc2ccc(F)cc2)CC1C (centres undefined)	-145
CN(C)C(=O)c1csc(-c2ccoc2)n1	-1.13

Compound	cytotoxicity at 10 µM [%]
OCC1(CNC2CCc3cc4c(cc32)OCCO4)CC1 (centres undefined)	-3.37
Cc1sc2nc(SC(C)c3nc(C(C)(C)C)no3)nc(N)c2c1C (centres undefined)	-1.13
CC(C)N(C(=O)c1csc(-c2ccoc2)n1)C1CCOCC1	-1.18
CN(CC1CCC1)C(=O)c1ccc(-c2nc(C3CC3)n[nH]2)cc1	-3.26
O=C(CC1CCCO1)Nc1ccc2c(ccn2CCN2CCOCC2)c1 (centres undefined)	2.55
Cc1cc(CS(=O)(=O)NCC2CCCCC2)on1	-18.7
CCCC(Cn1cnc(-c2ccccc2)c1-c1cncn1CC)N(C)C (centres undefined)	7.59
c1cc(-c2cc(C3CCN(Cc4cncnc4)C3)ccn2)ccn1 (centres undefined)	-0.969
CSCCC(=O)N1CCc2c(ncnc2N2CCOCC2)C1	-4.88
CN1CCN(CCn2cnc3c(F)cccc3c2=O)CC1	-1.67
O=C(c1cnccn1)N1CCCC(Cn2cc(C3CC3)nn2)C1 (centres undefined)	-5.9
Cc1cc(C(=O)NCCc2cn3nc(C)sc3n2)c(C)o1	5.68
COc1ccccc1Oc1ncccc1CNC(=O)C(C)CN (centres undefined)	0.884
CCc1ccc2nc(C)cc(C(=O)N[C@@H]3CNC[C@H]3O)c2c1	-11
COCc1noc(-c2ccc(N(C)Cc3nccs3)nc2)n1	-1.57
CCCn1ncc(C(=O)N2CCN(C3CCSCC3)CC2)c1C	-148
COCCOCC(=O)N1CCC(c2ccccc2F)C1 (centres undefined)	-6.45
Cc1nc(C(C)C)sc1C(=O)N(C)CCCc1cnn(C)c1	-4.6
O=C(c1cnccn1)N1CCCC(Cn2cc(C3CCCC3)nn2)C1 (centres undefined)	-4.86
O=C1CCC2(CCCN(C(=O)c3ccc[nH]3)C2)CN1Cc1cccnc1 (centres undefined)	9.88
CCN(C)CC(C)Cn1cnc(-c2ccccc2)c1C (centres undefined)	-3.06

Compound	cytotoxicity at 10 µM [%]
Cc1cc(N2Cc3cnn(CCO)c3C2)nc(-c2ccccc2O)n1	-162
O=C(Nc1ccc(-c2nc3c([nH]2)CCNC3)cc1)N1CCCC1	-4.36
CCOc1ccc(-c2ccc3c(c2)OCO3)cc1C(N)=O	5.17
CN(CCC(O)c1ccccc1)c1cc(N2CCOCC2)ncn1 (centres undefined)	-148
CCNC(=O)c1ccnc(CC2COc3c(cccc3OC)C2)c1 (centres undefined)	0.441
O=C(N[C@H]1COC[C@@H]1N1CCCC1)c1c[nH]nc1C1CCCCC1	-5.59
Cc1ccsc1CNC(=O)NC(C)c1ccc2c(c1)CCC(=O)N2 (centres undefined)	5.31
Fc1ccc(-c2nnc(CN3CCCC(Cn4cncn4)C3)o2)cc1 (centres undefined)	-4.87
Cc1nc(-c2ccc(Cl)s2)sc1C(=O)NCCCC(N)=O	-5.6
CC(NC(=O)NCCCN1CCc2ccccc2C1)c1nncn1C (centres undefined)	-2.6
COc1c(C2CCCN2CC(=O)Nc2cc(C)on2)c(C)nn1C (centres undefined)	-1.19
Cc1cnc(C(=O)N2CCC(C(=O)c3cc(F)ccc3F)CC2)cn1	-5.88
Cc1nc(CN2CCCC(NCC(=O)Nc3cccnc3)C2)no1 (centres undefined)	0.0757
Cc1ccc(CN2C[C@H](OCCN(C)C)[C@H]3OCCC[C@H]32)o1	-146
O=C1CC2(CCN(Cc3cccnc3)C2)CN1c1cccc(F)c1 (centres undefined)	-147
O=c1ccc2c(n1Cc1cccnc1)CCN(Cc1ccoc1)CC2	-140
O=C(Nc1cccc(C(=O)OCC2CCCN2)c1)c1ccoc1 (centres undefined)	-3.06
CCc1ccc(NS(=O)(=O)C=c2[nH]c(=O)n3cccc3c2=O)cc1	8.45
Cc1nc(C)c(CC(=O)N2C[C@@H]3CC[C@H]2CN(c2cnccn2)C3)s1	10.1
CNc1nc2cn(-c3cccc(OC)c3)c(=O)c-2c[nH]1	6.04
CCCn1nccc1NC(=O)CN1CCCC1Cn1nc(C)nc1C (centres undefined)	-6.84
